{
  "source": "PubChem BioAssay AID489030",
  "about": "(Sanford-Burnham Center for Chemical Genomics, 2010)",
  "note": "The whole screen tested about 330,000 compounds, of which about 2,400 (0.73%) were called active. Rule for the calls: active = inhibition of at least 40% at 20 µM; inactive = the rest. The full list was thinned out, with actives kept by preference.",
  "data": [
    {"target": "Apoptotic protease-activating factor 1 (Homo sapiens) (UniProt O14727)", "sequence (O14727 whole entry, looked up)": "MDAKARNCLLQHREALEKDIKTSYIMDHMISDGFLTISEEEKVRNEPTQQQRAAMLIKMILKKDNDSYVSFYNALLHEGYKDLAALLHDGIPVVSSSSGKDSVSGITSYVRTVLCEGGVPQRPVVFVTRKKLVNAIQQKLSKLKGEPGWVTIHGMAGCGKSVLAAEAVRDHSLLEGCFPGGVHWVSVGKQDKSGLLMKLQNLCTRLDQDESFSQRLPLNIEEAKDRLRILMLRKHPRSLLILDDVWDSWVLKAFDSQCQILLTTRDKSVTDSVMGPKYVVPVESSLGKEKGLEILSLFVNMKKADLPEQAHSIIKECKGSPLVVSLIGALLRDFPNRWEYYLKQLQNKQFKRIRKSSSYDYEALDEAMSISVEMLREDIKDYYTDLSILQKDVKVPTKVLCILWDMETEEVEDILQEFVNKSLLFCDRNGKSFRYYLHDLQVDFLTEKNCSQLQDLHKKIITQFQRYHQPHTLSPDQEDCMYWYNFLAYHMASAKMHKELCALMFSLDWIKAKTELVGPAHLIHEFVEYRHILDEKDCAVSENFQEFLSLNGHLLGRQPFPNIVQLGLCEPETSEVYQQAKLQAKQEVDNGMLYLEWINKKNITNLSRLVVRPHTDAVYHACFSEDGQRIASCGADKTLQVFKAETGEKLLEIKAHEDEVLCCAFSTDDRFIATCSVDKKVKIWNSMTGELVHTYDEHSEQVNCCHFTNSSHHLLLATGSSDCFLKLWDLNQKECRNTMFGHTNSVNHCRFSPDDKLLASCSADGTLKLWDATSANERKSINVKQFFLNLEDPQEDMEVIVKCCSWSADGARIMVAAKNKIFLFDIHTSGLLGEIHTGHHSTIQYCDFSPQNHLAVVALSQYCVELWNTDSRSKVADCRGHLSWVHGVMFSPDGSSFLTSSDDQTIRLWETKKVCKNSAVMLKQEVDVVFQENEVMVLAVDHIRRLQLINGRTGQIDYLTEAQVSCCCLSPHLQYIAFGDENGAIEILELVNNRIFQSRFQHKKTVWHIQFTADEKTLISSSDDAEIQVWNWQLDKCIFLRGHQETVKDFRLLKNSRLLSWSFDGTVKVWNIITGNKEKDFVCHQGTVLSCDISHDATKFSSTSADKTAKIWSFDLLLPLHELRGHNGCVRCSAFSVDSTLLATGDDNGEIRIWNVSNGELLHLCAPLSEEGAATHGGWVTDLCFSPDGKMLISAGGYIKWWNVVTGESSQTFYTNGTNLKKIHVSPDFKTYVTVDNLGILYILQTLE", "assay": "inhibitors of human Apaf-1 apoptosome, primary screen, biochemical, DEVD-Rh110 fluorescence, uHTS (AID 489030);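 note: plate controls were DMSO wells for no effect and DEVD-CHO caspase inhibitor wells for full effect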", "details": "reconstituted apoptosome caspase-3 activity, at 20 µM, stronger effect = higher value", "procedure,_shortened": "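Material: cell-free apoptosome with Apaf-1, procaspase-3 and caspase-9; Buffer or medium: Hepes pH 7.5 with detergent and BSA; Reagent: cytochrome c trigger plus (Z-DEVD)2-Rh110 caspase-3 substrate; Times: compound with Apaf-1, dATP, procaspase-3 30 min, then 50 min reaction, room temperature; Technique: Rh110 fluorescence intensity.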", "values": [
      {"smiles": "C=CCOc1c(Br)cc(/C=N\\n2nnnc2N)cc1OC", "inhibition": "2.56% (inactive)"},
      {"smiles": "Cc1noc(C)c1CSc1nnc2ccc3ccccc3n12", "inhibition": "-5% (inactive)"},
      {"smiles": "CN(Cc1ccccc1)C(=O)c1ccc(NC2=NC3CS(=O)(=O)CC3S2)cc1", "note": "(stereo unspecified)", "inhibition": "-0.97% (inactive)"},
      {"smiles": "O=C(N/N=C\\c1cccnc1)c1cc(-c2ccccc2)nc2c(Cl)cccc12", "inhibition": "40.1% (active)"},
      {"smiles": "Oc1ccc(/C=N/N(Cc2ccccc2)c2ccccc2)cc1", "inhibition": "8.85% (inactive)"},
      {"smiles": "CCN1C(=S)N[C@@H](CCc2ccccc2)[C@H](C(=O)OC)[C@H]1C", "inhibition": "-4.74% (inactive)"},
      {"smiles": "CC1CCC2(CC1)NC(=O)N(CC(=O)c1ccc3c(c1)OCO3)C2=O", "note": "(stereo unspecified)", "inhibition": "-10.1% (inactive)"},
      {"smiles": "C=CCn1c(C(C)NC(=O)CC)nc2ccccc21", "note": "(stereo unspecified)", "inhibition": "-0.828% (inactive)"},
      {"smiles": "Cc1cc2oc3ccc(NCCC4CCCN4C)cc3c(=O)c2cc1C", "note": "(stereo unspecified)", "inhibition": "46.9% (active)"},
      {"smiles": "CC(C)(C)NC(=O)CN(C(=O)c1csnn1)c1ccccc1-c1ccccc1", "inhibition": "-0.459% (inactive)"},
      {"smiles": "COC(=O)Cc1csc(/N=C/c2c(O)n(-c3cccc(C(F)(F)F)c3)c(=O)c3ccccc23)n1", "inhibition": "-1.6% (inactive)"},
      {"smiles": "COc1ccccc1-c1sc2ccccc2c1-c1ccc(C(C)=O)cc1", "inhibition": "21.9% (inactive)"},
      {"smiles": "CCOC(=O)c1ccc(NC(=O)c2c(N)n(C)c(=O)[nH]c2=O)cc1", "inhibition": "-13.8% (inactive)"},
      {"smiles": "Cc1ccc2c(c1)C1CN(C)CCC1N2S(=O)(=O)c1ccc(Oc2ccc([N+](=O)[O-])cc2)cc1", "note": "(stereo unspecified)", "inhibition": "59.9% (active)"},
      {"smiles": "Cc1nnc(Sc2nc3c(c(=O)[nH]c(=O)n3C)n2Cc2ccccc2)s1", "inhibition": "21% (inactive)"},
      {"smiles": "Cc1cc(C)cc(OCC(=O)Nc2ccc(N3CCOCC3)cc2N2CCOCC2)c1", "inhibition": "21.9% (inactive)"},
      {"smiles": "Nc1ccc2nn(-c3ccc(Cl)cc3)nc2c1", "inhibition": "83.8% (active)"},
      {"smiles": "COc1ccc(-c2cc(C(=O)N/N=C/c3cccnc3)c3ccccc3n2)c(OC)c1", "inhibition": "4.65% (inactive)"},
      {"smiles": "Cc1cccc(OCCNC(=O)CSc2ccc(C(F)(F)F)cc2[N+](=O)[O-])c1", "inhibition": "15.2% (inactive)"},
      {"smiles": "CC(NC(=O)c1ccccc1SCC(=O)N1CCCC1)c1ccccc1", "note": "(stereo unspecified)", "inhibition": "41.6% (active)"},
      {"smiles": "CCC(=O)NCc1cc(-c2nn(C)c(=O)c3ccccc23)ccc1OC", "inhibition": "-10.9% (inactive)"},
      {"smiles": "COc1ccc(-n2nc3c(N4CCC(C(=O)NCc5ccccc5)CC4)nnc(C)c3c2C)cc1", "inhibition": "7.29% (inactive)"},
      {"smiles": "CCCCCCc1cc2cc(-c3nnc(-c4ccccc4)o3)c(=O)oc2cc1O", "inhibition": "67.8% (active)"},
      {"smiles": "COc1ccc(C(=O)NNc2cc(C)nc(NNC(=O)c3ccc(OC)cc3)n2)cc1", "inhibition": "8.09% (inactive)"},
      {"smiles": "Cc1nn(C)cc1N1C(=O)c2cccc3c(N)ccc(c23)C1=O", "inhibition": "12.4% (inactive)"},
      {"smiles": "COc1cccc(NC(=O)CSc2nccn(-c3ccc4c(c3)OCCO4)c2=O)c1", "inhibition": "5.15% (inactive)"},
      {"smiles": "CCN(CC)CCOc1ccc2c(c1)C(=NNC(=O)c1ccccn1)c1cc(OCCN(CC)CC)ccc1-2", "inhibition": "52.5% (active)"},
      {"smiles": "C=C(C)CSc1nc(N)c2c3c(sc2n1)CCC3", "inhibition": "-16.8% (inactive)"},
      {"smiles": "CN(C)/C(CN1CCCCC1)=C1\\N=C(c2ccccc2)OC1=O", "inhibition": "-0.998% (inactive)"},
      {"smiles": "O=C(CCC(=O)OCC(F)(F)C(F)F)NCc1ccccc1", "inhibition": "-13% (inactive)"},
      {"smiles": "NC[C@H](Cc1ccccc1)NCCc1cc(C(F)(F)F)cc(C(F)(F)F)c1", "inhibition": "60.8% (active)"},
      {"smiles": "C=CCNC(=O)c1ccccc1SCc1c(C)noc1C", "inhibition": "-5.84% (inactive)"},
      {"smiles": "CCOC(=O)N1CCN(C(=O)COCc2cc(-c3ccc4c(c3)OCO4)on2)CC1", "inhibition": "15.6% (inactive)"},
      {"smiles": "Cc1ccc(F)cc1NC(=O)Cc1nn(C)c(=O)c2ccccc12", "inhibition": "-8.15% (inactive)"},
      {"smiles": "Cc1nn(C)c(C)c1CN(C(=O)CCc1nnc(Cc2c[nH]c3ccccc23)o1)C(C)C", "inhibition": "-6.13% (inactive)"},
      {"smiles": "O=C(NCc1cccs1)c1cc(-c2ccccn2)nc2ccc(Br)cc12", "inhibition": "5.9% (inactive)"},
      {"smiles": "Cc1cccc(C)c1NC(=O)CNC(=O)Cc1ccc(Br)cc1", "inhibition": "-1.64% (inactive)"},
      {"smiles": "O=C(CC1N=C2c3ccccc3N=C(SCc3ccccc3Cl)N2C1=O)NCc1ccco1", "note": "(stereo unspecified)", "inhibition": "21.1% (inactive)"},
      {"smiles": "Cc1c(-c2nn(C)c(=O)c3ccccc23)oc2ccc(F)cc2c1=O", "inhibition": "82% (active)"},
      {"smiles": "COc1ccccc1CNC(=O)[C@@H]1CCCN1C(=O)[C@@H]1Cc2ccccc2CN1C(=O)OC(C)(C)C", "inhibition": "11% (inactive)"},
      {"smiles": "COc1cccc(-c2sc3ccc(OC)cc3c2-c2ccc(OCCN3CCCCC3)cc2)c1", "inhibition": "61.8% (active)"},
      {"smiles": "COc1ccc(-c2nc(N)sc2C2(O)C(=O)Nc3c(Br)cc(F)cc32)cc1OC", "note": "(stereo unspecified)", "inhibition": "3.73% (inactive)"},
      {"smiles": "C#CCOCCOCCOCCNc1nc(N2CCN(C(=O)[C@H](CCC(=O)O)n3cc(CN)nn3)CC2)nc(N2CCN(C(=O)[C@H](CCC(=O)O)n3cc(CN)nn3)CC2)n1", "inhibition": "-8.71% (inactive)"},
      {"smiles": "O=C1CCNCCN1[C@H](CO)Cc1ccccc1", "inhibition": "-9.83% (inactive)"},
      {"smiles": "C#CCOCCOCCOCCNc1nc(N2CCN(C(=O)CCCCCCCCCCNC(=O)[C@H](CCCCN)n3cc(C)nn3)CC2)nc(N2CCN(C(=O)CCCCCCCCCCNC(=O)[C@H](CO)n3cc(CCCSC)nn3)CC2)n1", "inhibition": "59.7% (active)"},
      {"smiles": "CC[C@]1(C(=O)OC)[C@H]2C(=O)N(Cc3ccccc3)C(=O)[C@H]2[C@H]2CN=C(SCc3ccccc3)N21", "inhibition": "25.2% (inactive)"},
      {"smiles": "Cc1ccc(-n2[nH]c(C)c(/C=N/NC(=O)c3cccc([N+](=O)[O-])c3)c2=O)cc1C", "inhibition": "25.4% (inactive)"},
      {"smiles": "O=C(Cn1nc(CNc2ccc(Cl)cc2)[n+]2c1CCCCC2)c1ccc(Cl)cc1", "inhibition": "15.2% (inactive)"},
      {"smiles": "CCOC(=O)Nc1ccc2c(c1)N(C(=O)CN1CCN3CCCC3C1)c1ccccc1CC2", "note": "(stereo unspecified)", "inhibition": "-1.68% (inactive)"},
      {"smiles": "COc1ccc(-c2nc3cnccn3c2NC2CCCCC2)cc1-c1cccc(Cl)c1", "inhibition": "36.9% (inactive)"},
      {"smiles": "O=C(Cc1cc(=O)[nH][nH]1)N/N=C/c1ccccc1[N+](=O)[O-]", "inhibition": "40.8% (active)"},
      {"smiles": "CCN(c1ccc2c(c1)OCO2)S(=O)(=O)c1cc(Br)cc2c1N(C(=O)C1CC1)CC2", "inhibition": "21.5% (inactive)"},
      {"smiles": "COc1ccc(/C=N/Nc2cc(N3CCOCC3)nc(C)n2)c(OC)c1", "inhibition": "0.02% (inactive)"},
      {"smiles": "CCOC(=O)CN1CCC(c2ccccc2)CC1", "inhibition": "-14.9% (inactive)"},
      {"smiles": "COc1cc(NC(=O)CCS(=O)(=O)c2ccc3c(c2)oc(=O)n3C)cc(OC)c1", "inhibition": "-0.825% (inactive)"},
      {"smiles": "Cc1[nH]n(-c2ccccc2)c(=O)c1/C=N/NC(=O)c1ccoc1C", "inhibition": "61.5% (active)"}
    ]}
  ]
}
